Data taken from ChEMBL document CHEMBL4725302, “Isosteres of ester derived glucose uptake inhibitors” (Bioorg Med Chem Lett, 2020).

Experiments:
[1] = Inhibition of glucose uptake in human NCI-H1299 cells at 30 uM incubated for 10 mins followed by […][3H]2-deoxyglucose and glucose addition and measured after 30 mins by scintillation counting method relative to control; type: functional; conditions: NCI-H1299, 10 min
How it was run: (§1)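 H1299 cells held 2 h in serum-free medium, then 30 min in KRP buffer. Treated ±30 µM compound for 10 min, then 37 MBq/L [3H]2-deoxyglucose plus 1 mmol/L glucose in KRP for 30 min uptake. Washed twice with ice-cold PBS, lysed in NaOH, radioactivity by scintillation counting. Replicates triplicate to hexad, repeated at least once; mean ± standard deviation.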

NCI-H1299 [2] = test: Antiproliferative activity against human NCI-H1299 cells assessed as reduction in cell viability at 30 uM incubated for 48 hrs by MTT assay relative to control; type: functional
How it was run: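 H1299 cells seeded at 5,000 per well, exposed in hexads to compound at 30 µM or DMSO (<0.5% v/v) for 48 h. MTT then added for 4 h and absorbance read at 570 nm. Conditions run in triplicate, quadruplicate or hexad, experiment repeated at least once; mean ± standard deviation.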

[3] = Inhibition of glucose uptake in human NCI-H1299 cells incubated for 10 mins followed by […][3H]2-deoxyglucose and glucose addition and measured after 30 mins by scintillation counting method; type: functional, cell-based; how it was run: as §1
NCI-H1299 [4] = test: Antiproliferative activity against human NCI-H1299 cells assessed as reduction in cell viability incubated for 48 hrs by MTT assay; type: functional, cell-based; conditions: NCI-H1299, 48 h
[5] = Stability in human serum assessed as reduction in A549 cell viability at 30 uM measured upto 72 hrs by resazurin assay; type: cell-free
How it was run: (§2)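 Compound at 30 µM preincubated at 37 °C in DMEM with 10% FBS and 1% Pen/Strep for 0, 1, 2, 4, 6, 9, 12, 24, 48 and 72 h. This medium then applied for 24 h to 5 x 10^3 A549 cells (grown overnight, washed twice with PBS). Resazurin added for 30 min, fluorescence Ex 560/Em 590, normalized to DMSO mock.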

[6] = Stability in human serum assessed as compound remaining incubated for 1 hr; type: ADME, cell-free; conditions: read-out: Stabilty
[7] = Stability in human serum assessed as reduction in A549 cell viability at 30 uM measured upto 12 hrs by resazurin assay; type: cell-free; how it was run: as §2
A549 = test: Antitumor activity in human A549 cells xenografted in NU/J mouse assessed as reduction in tumor volume at 10 mg/kg, ip administered for 10 weeks and measured for every 7 day relative to control; type: functional; set-up: scale not given: the % may be the effect or the level left

Row | Compound | inhibition at 30 µM [1] [%] | inhibition at 30 µM (NCI-H1299 [2]) [%] | other results
1 | O=C(Nc1ccc(Cl)cc1NC(=O)c1cc(O)cc(Cl)c1)c1cc(O)cc(Cl)c1 | 60.6 | 61.3 | 
2 | [O-][S+](Cc1cccc(F)c1C[S+]([O-])c1cccc(O)c1)c1cccc(O)c1 (configuration not stated) | 17.2 | 0.2 | 
3 | Oc1cc(Cl)cc(CNc2ccc(Cl)cc2NCc2cc(O)cc(Cl)c2)c1 | 81.7 | 47.6 | 
4 | COc1ccc(CNc2ccc(Cl)cc2NCc2ccc(OC)c(O)c2)cc1O | 42.2 | 22 | 
5 | O=C(Nc1ccc(Cl)cc1NC(=O)c1ccc(Cl)c(O)c1)c1ccc(Cl)c(O)c1 | 85.2 | 19 | 
6 | Oc1cccc(CNc2ccc(F)cc2NCc2cccc(O)c2)c1 | 39.2 | 37.7 | 
7 | Oc1ccc(Cl)c(CNc2ccc(Cl)cc2NCc2cc(O)ccc2Cl)c1 | 80.7 | 70.8 | 
8 | O=C(Nc1cccc(F)c1NC(=O)c1cccc(O)c1)c1cccc(O)c1 | 20 | 33.4 | 
9 | Cc1cc(O)cc(CNc2ccc(Cl)cc2NCc2cc(C)cc(O)c2)c1 | 75 | 60.4 | 
10 | O=C(Oc1cccc(O)c1)c1cccc(F)c1C(=O)Oc1cccc(O)c1 | 78.2 | 15.3 | 
11 | Oc1cccc(CNc2ccc(Cl)cc2NCc2cccc(O)c2)c1 | 52.2 | 56.6 | 
12 | Cc1ccc(O)cc1CNc1ccc(Cl)cc1NCc1cc(O)ccc1C | 82.9 | 46.3 | 
13 | Oc1cccc(OCc2cccc(F)c2COc2cccc(O)c2)c1 | 89.5 | -1.4 | 
14 | Cc1cc(O)cc(C(=O)Nc2ccc(Cl)cc2NC(=O)c2cc(C)cc(O)c2)c1 | 61.4 | 84.7 | 
15 | O=C(Nc1ccc(Cl)cc1NC(=O)c1cccc(O)c1)c1cccc(O)c1 | 83.7 | 5.9 | 
16 | O=C(Nc1ccc(Cl)cc1NC(=O)c1ccc(Br)c(O)c1)c1ccc(Br)c(O)c1 | 97.3 | 54.6 | 
17 | Cc1ccc(CNc2ccc(Cl)cc2NCc2ccc(C)c(O)c2)cc1O | 93.7 | 77.5 | IC50 [3]: 1.9 µM; IC50 (NCI-H1299 [4]): 7 µM; Stabilty [5]: Stable

Row | Compound | inhibition at 30 µM [1] [%] | inhibition at 30 µM (NCI-H1299 [2]) [%] | other results
18 | Oc1cccc(COc2cccc(F)c2OCc2cccc(O)c2)c1 | 92.6 | 10.6 | 
19 | Oc1cccc(CNc2cccc(F)c2NCc2cccc(O)c2)c1 | 54.8 | 5 | 
20 | O=C(Oc1cccc(F)c1OC(=O)c1cccc(O)c1)c1cccc(O)c1 | 92.8 | 56.9 | remaining at 1 h [6]: 25%; Stabilty [7]: Unstable; Activity (A549): 70%
21 | COc1ccc(C(=O)Nc2ccc(Cl)cc2NC(=O)c2ccc(OC)c(O)c2)cc1O | 39.5 | 26 | 
22 | O=C(Nc1ccc(Cl)cc1NC(=O)c1cc(O)ccc1Cl)c1cc(O)ccc1Cl | 89.9 | 45.3 | 
23 | Cc1ccc(O)cc1C(=O)Nc1ccc(Cl)cc1NC(=O)c1cc(O)ccc1C | 21 | 21 | 
24 | Oc1cc(CNc2ccc(Cl)cc2NCc2ccc(Br)c(O)c2)ccc1Br | 69.1 | 74.1 | 
25 | Oc1cccc(SCc2cccc(F)c2CSc2cccc(O)c2)c1 | 98.1 | -2 | 
26 | Oc1cc(CNc2ccc(Cl)cc2NCc2ccc(F)c(O)c2)ccc1F | 24.1 | 22.1 | 
27 | O=C(Nc1ccc(Cl)cc1NC(=O)c1ccc(F)c(O)c1)c1ccc(F)c(O)c1 | 47.8 | 25.7 | 
28 | Cc1ccc(C(=O)Nc2ccc(Cl)cc2NC(=O)c2ccc(C)c(O)c2)cc1O | 84.8 | 55 | 
29 | Oc1cccc(CCc2cccc(F)c2CCc2cccc(O)c2)c1 | 60.7 | -22.7 | 
30 | O=C(Nc1ccc(F)cc1NC(=O)c1cccc(O)c1)c1cccc(O)c1 | 89.7 | 5.7 | 
31 | Oc1cc(CNc2ccc(Cl)cc2NCc2ccc(Cl)c(O)c2)ccc1Cl | 52.4 | 70.9 | 
32 | Oc1cccc(COc2ccc(Cl)cc2OCc2cccc(O)c2)c1 | 91.2 | 14.3 | 
33 | O=S(=O)(Cc1cccc(F)c1CS(=O)(=O)c1cccc(O)c1)c1cccc(O)c1 | 61.4 | 11.8 | 
